From ChEMBL document CHEMBL1156668, “Synthesis and antimicrobial activity of novel sulfone-linked bis heterocycles” (2008)
Values after ≈ are worked out from the molar mass of the structure shown.

Assays:
Assay type in all cases: functional
Fusarium solani [1] = test: Antifungal activity against Fusarium solani at 200 ug after 48 hrs by agar disc-diffusion method; conditions: read-out: IZ
In short: (§1)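 Fungal strains from NCIM, Pune, were tested by disc diffusion on nutrient agar. Sterile 6 mm paper discs moistened with the compound solution in DMSO were placed on plates pre-inoculated with each fungus. Plates were incubated at 37 °C, and the inhibition-zone diameter was read after 48 h.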

Klebsiella pneumoniae [2] = test: Antibacterial activity against Klebsiella pneumoniae at 200 ug after 24 hrs by agar disc-diffusion method; conditions: read-out: IZ
In short: (§2)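 Agar disc diffusion on nutrient agar with bacterial strains from NCIM, Pune. Sterile 6 mm filter-paper discs were wetted with compound in DMSO and placed on plates already inoculated with each organism. Plates were incubated at 37 °C, and the diameter of the growth-inhibition zone was measured after 24 h.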

Bacillus subtilis [3] = test: Antibacterial activity against Bacillus subtilis at 200 ug after 24 hrs by agar disc-diffusion method; conditions: read-out: IZ; in short: as §2
Klebsiella pneumoniae [4] = test: Antibacterial activity against Klebsiella pneumoniae at 100 ug after 24 hrs by agar disc-diffusion method; conditions: read-out: IZ; in short: as §2
Staphylococcus aureus [5] = test: Antibacterial activity against Staphylococcus aureus at 200 ug after 24 hrs by agar disc-diffusion method; conditions: read-out: IZ; in short: as §2
Curvularia lunata [6] = test: Antifungal activity against Curvularia lunata at 100 ug after 48 hrs by agar disc-diffusion method; conditions: read-out: IZ; in short: as §1
Escherichia coli [7] = test: Antibacterial activity against Escherichia coli at 200 ug after 24 hrs by agar disc-diffusion method; conditions: read-out: IZ; in short: as §2
Escherichia coli [8] = test: Antibacterial activity against Escherichia coli at 100 ug after 24 hrs by agar disc-diffusion method; conditions: read-out: IZ; in short: as §2
Aspergillus niger [9] = test: Antifungal activity against Aspergillus niger at 200 ug after 48 hrs by agar disc-diffusion method; conditions: read-out: IZ; in short: as §1
Bacillus subtilis [10] = test: Antibacterial activity against Bacillus subtilis at 100 ug after 24 hrs by agar disc-diffusion method; conditions: read-out: IZ; in short: as §2
Aspergillus niger [11] = test: Antifungal activity against Aspergillus niger at 100 ug after 48 hrs by agar disc-diffusion method; conditions: read-out: IZ; in short: as §1
Fusarium solani [12] = test: Antifungal activity against Fusarium solani at 100 ug after 48 hrs by agar disc-diffusion method; conditions: read-out: IZ; in short: as §1
Staphylococcus aureus [13] = test: Antibacterial activity against Staphylococcus aureus at 100 ug after 24 hrs by agar disc-diffusion method; conditions: read-out: IZ; in short: as §2
Curvularia lunata [14] = test: Antifungal activity against Curvularia lunata at 200 ug after 48 hrs by agar disc-diffusion method; conditions: read-out: IZ; in short: as §1
Bacillus subtilis [15] = test: Antibacterial activity against Bacillus subtilis after 24 hrs by microdilution susceptibility method
In short: (§3)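 Microdilution susceptibility test on bacterial strains from NCIM, Pune. Microorganism suspensions were inoculated into wells containing the compound and incubated at 36 °C for 24 h. MIC was taken as the lowest concentration showing no turbidity, meaning complete inhibition of visible growth.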

Klebsiella pneumoniae [16] = test: Antibacterial activity against Klebsiella pneumoniae after 24 hrs by microdilution susceptibility method; in short: as §3
Staphylococcus aureus [17] = test: Antibacterial activity against Staphylococcus aureus after 24 hrs by microdilution susceptibility method; in short: as §3
Escherichia coli [18] = test: Antibacterial activity against Escherichia coli after 24 hrs by microdilution susceptibility method; in short: as §3
Curvularia lunata [19] = test: Antifungal activity against Curvularia lunata after 48 hrs by microdilution susceptibility method
In short: (§4)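 Broth microdilution with fungi from NCIM, Pune. Fungal suspensions were added to wells containing the compound and incubated at 36 °C for 48 h. MIC was recorded as the lowest concentration with no turbidity, that is, no visible growth.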

Aspergillus niger [20] = test: Antifungal activity against Aspergillus niger after 48 hrs by microdilution susceptibility method; in short: as §4
Fusarium solani [21] = test: Antifungal activity against Fusarium solani after 48 hrs by microdilution susceptibility method; in short: as §4

| MIC (Bacillus subtilis [15]) | MIC (Klebsiella pneumoniae [16]) | MIC (Staphylococcus aureus [17]) | MIC (Escherichia coli [18]) | MIC (Curvularia lunata [19]) | MIC (Aspergillus niger [20]) | Structure (SMILES) | zone of inhibition at 200 µg/disc (Fusarium solani [1]) | zone of inhibition at 200 µg/disc (Klebsiella pneumoniae [2]) | zone of inhibition at 200 µg/disc (Bacillus subtilis [3]) | zone of inhibition at 100 µg/disc (Klebsiella pneumoniae [4]) | zone of inhibition at 200 µg/disc (Staphylococcus aureus [5]) | zone of inhibition at 100 µg/disc (Curvularia lunata [6]) | zone of inhibition at 200 µg/disc (Escherichia coli [7]) | zone of inhibition at 100 µg/disc (Escherichia coli [8]) | zone of inhibition at 200 µg/disc (Aspergillus niger [9]) | zone of inhibition at 100 µg/disc (Bacillus subtilis [10]) | zone of inhibition at 100 µg/disc (Aspergillus niger [11]) | zone of inhibition at 100 µg/disc (Fusarium solani [12]) | zone of inhibition at 100 µg/disc (Staphylococcus aureus [13]) | zone of inhibition at 200 µg/disc (Curvularia lunata [14]) | also measured |
| --- | --- | --- | --- | --- | --- | --- | --- | --- | --- | --- | --- | --- | --- | --- | --- | --- | --- | --- | --- | --- | --- |
| – | – | – | – | – | – | Cc1ccc([C@H]2CNN=C2S(=O)(=O)Cc2nnc(S)n2N)cc1 | 37 mm | 24 mm | 29 mm | 22 mm | 28 mm | 34 mm | 26 mm | 24 mm | 38 mm | 27 mm | 35 mm | 32 mm | 25 mm | 39 mm | – |
| – | – | – | – | – | – | O=S(=O)(Cc1nnc(S)s1)C1=NNC[C@@H]1c1ccccc1 | 24 mm | 20 mm | 23 mm | 17 mm | 21 mm | 26 mm | 20 mm | 15 mm | 28 mm | 20 mm | 25 mm | 22 mm | 18 mm | 29 mm | – |
| – | – | – | – | – | – | O=S(=O)(Cc1nnc(S)o1)C1=NNC[C@@H]1c1ccccc1 | 19 mm | 16 mm | 15 mm | 14 mm | 16 mm | 17 mm | 18 mm | 15 mm | 21 mm | 13 mm | 16 mm | 17 mm | 14 mm | 22 mm | – |
| – | – | – | – | – | – | Cc1ccc([C@H]2CNN=C2S(=O)(=O)Cc2nnc(S)o2)cc1 | 20 mm | 12 mm | 16 mm | 10 mm | 15 mm | 16 mm | 14 mm | 12 mm | 21 mm | 13 mm | 17 mm | 16 mm | 12 mm | 18 mm | – |
| 12.5 µg/mL (≈ 33.5 µM) | 50 µg/mL (≈ 134 µM) | 12.5 µg/mL (≈ 33.5 µM) | 50 µg/mL (≈ 134 µM) | 12.5 µg/mL (≈ 33.5 µM) | 25 µg/mL (≈ 67 µM) | Nn1c(S)nnc1CS(=O)(=O)C1=NNC[C@@H]1c1ccc(Cl)cc1 | 43 mm | 28 mm | 36 mm | 26 mm | 35 mm | 39 mm | 25 mm | 23 mm | 40 mm | 34 mm | 36 mm | 40 mm | 32 mm | 42 mm | MIC (Fusarium solani [21]): 25 µg/mL (≈ 67 µM) |
| – | – | – | – | – | – | O=S(=O)(Cc1nnc(S)o1)C1=NNC[C@@H]1c1ccc(Cl)cc1 | 18 mm | 14 mm | 18 mm | 11 mm | 17 mm | 16 mm | 13 mm | 11 mm | 18 mm | 15 mm | 14 mm | 15 mm | 13 mm | 19 mm | – |
| – | – | – | – | – | – | Cc1ccc([C@H]2CNN=C2S(=O)(=O)Cc2nnc(S)s2)cc1 | 26 mm | 19 mm | 19 mm | 16 mm | 17 mm | 20 mm | 21 mm | 18 mm | 24 mm | 16 mm | 22 mm | 24 mm | 14 mm | 23 mm | – |
| 200 µg/mL (≈ 533 µM) | 200 µg/mL (≈ 533 µM) | 100 µg/mL (≈ 267 µM) | 200 µg/mL (≈ 533 µM) | 100 µg/mL (≈ 267 µM) | 200 µg/mL (≈ 533 µM) | O=S(=O)(Cc1nnc(S)s1)C1=NNC[C@@H]1c1ccc(Cl)cc1 | 31 mm | 26 mm | 31 mm | 24 mm | 29 mm | 23 mm | 27 mm | 22 mm | 29 mm | 28 mm | 26 mm | 28 mm | 25 mm | 26 mm | MIC (Fusarium solani [21]): 100 µg/mL (≈ 267 µM) |
| 25 µg/mL (≈ 73.9 µM) | 100 µg/mL (≈ 295 µM) | 25 µg/mL (≈ 73.9 µM) | 50 µg/mL (≈ 148 µM) | 100 µg/mL (≈ 295 µM) | 100 µg/mL (≈ 295 µM) | Nn1c(S)nnc1CS(=O)(=O)C1=NNC[C@@H]1c1ccccc1 | 44 mm | 24 mm | 33 mm | 21 mm | 30 mm | 37 mm | 25 mm | 22 mm | 39 mm | 31 mm | 36 mm | 39 mm | 28 mm | 41 mm | MIC (Fusarium solani [21]): 100 µg/mL (≈ 295 µM) |

| Structure (SMILES) | MIC (Bacillus subtilis [15]) | MIC (Klebsiella pneumoniae [16]) | MIC (Staphylococcus aureus [17]) | MIC (Escherichia coli [18]) | MIC (Curvularia lunata [19]) | MIC (Aspergillus niger [20]) | zone of inhibition at 200 µg/disc (Fusarium solani [1]) | zone of inhibition at 200 µg/disc (Klebsiella pneumoniae [2]) | zone of inhibition at 200 µg/disc (Bacillus subtilis [3]) | zone of inhibition at 100 µg/disc (Klebsiella pneumoniae [4]) | zone of inhibition at 200 µg/disc (Staphylococcus aureus [5]) | zone of inhibition at 100 µg/disc (Curvularia lunata [6]) | zone of inhibition at 200 µg/disc (Escherichia coli [7]) | zone of inhibition at 100 µg/disc (Escherichia coli [8]) | zone of inhibition at 200 µg/disc (Aspergillus niger [9]) | zone of inhibition at 100 µg/disc (Bacillus subtilis [10]) | zone of inhibition at 100 µg/disc (Aspergillus niger [11]) | zone of inhibition at 100 µg/disc (Fusarium solani [12]) | zone of inhibition at 100 µg/disc (Staphylococcus aureus [13]) | zone of inhibition at 200 µg/disc (Curvularia lunata [14]) | also measured |
| --- | --- | --- | --- | --- | --- | --- | --- | --- | --- | --- | --- | --- | --- | --- | --- | --- | --- | --- | --- | --- | --- |
| O=C(N[C@H](CO)[C@H](O)c1ccc([N+](=O)[O-])cc1)C(Cl)Cl [CHLORAMPHENICOL] | 6.25 µg/mL (≈ 19.3 µM) | 12.5 µg/mL (≈ 38.7 µM) | 6.25 µg/mL (≈ 19.3 µM) | 6.25 µg/mL (≈ 19.3 µM) | – | – | – | 45 mm | 41 mm | 42 mm | 39 mm | – | 44 mm | 40 mm | – | 38 mm | – | – | 35 mm | – | – |
| CC(=O)N1CCN(c2ccc(OCC3COC(Cn4ccnc4)(c4ccc(Cl)cc4Cl)O3)cc2)CC1 (stereo not drawn) [KETOCONAZOLE] | – | – | – | – | 6.25 µg/mL (≈ 11.8 µM) | 6.25 µg/mL (≈ 11.8 µM) | 42 mm | – | – | – | – | 41 mm | – | – | 39 mm | – | 36 mm | 38 mm | – | 44 mm | MIC (Fusarium solani [21]): 12.5 µg/mL (≈ 23.5 µM) |
